This is an account of results in ChEMBL document CHEMBL4406900, “Synthesis and antidepressant-like activity of novel alkoxy-piperidine derivatives targeting SSRI/5-HT1A/5-HT7” (Bioorg Med Chem Lett, 2019).

The target of series [1] is T1, 5-hydroxytryptamine receptor 7 (Homo sapiens, UniProt P34969). The series can be described thus: Displacement of [3H]-LSD from 5HT7 receptor (unknown origin) expressed in CHO cell membranes at 1 uM incubated for 120 mins by scintillation counting method relative to control. In outline: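 Single-concentration radioligand displacement on receptor-expressing cell membrane homogenates: [3H]-8-OH-DPAT with HEK-293 membranes for 5-HT1A, [3H]-LSD with CHO membranes for 5-HT7. Values are given as inhibition ratio (%).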
T1 sequence (P34969 whole entry): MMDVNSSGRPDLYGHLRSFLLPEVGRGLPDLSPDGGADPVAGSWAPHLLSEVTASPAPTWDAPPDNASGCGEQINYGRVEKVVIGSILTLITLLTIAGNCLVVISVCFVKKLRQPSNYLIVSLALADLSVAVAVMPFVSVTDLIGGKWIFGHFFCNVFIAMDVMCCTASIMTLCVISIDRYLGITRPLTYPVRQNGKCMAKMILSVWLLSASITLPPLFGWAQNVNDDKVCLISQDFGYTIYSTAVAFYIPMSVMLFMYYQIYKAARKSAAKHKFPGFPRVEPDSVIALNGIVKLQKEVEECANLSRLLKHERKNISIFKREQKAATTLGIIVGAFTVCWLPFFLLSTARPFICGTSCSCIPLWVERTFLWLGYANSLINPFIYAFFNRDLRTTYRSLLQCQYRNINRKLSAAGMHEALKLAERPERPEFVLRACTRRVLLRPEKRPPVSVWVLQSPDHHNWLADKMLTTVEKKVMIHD

Series [2] deals with T2, 5-hydroxytryptamine receptor 1A (Homo sapiens) (UniProt P08908).
T2 sequence (whole entry): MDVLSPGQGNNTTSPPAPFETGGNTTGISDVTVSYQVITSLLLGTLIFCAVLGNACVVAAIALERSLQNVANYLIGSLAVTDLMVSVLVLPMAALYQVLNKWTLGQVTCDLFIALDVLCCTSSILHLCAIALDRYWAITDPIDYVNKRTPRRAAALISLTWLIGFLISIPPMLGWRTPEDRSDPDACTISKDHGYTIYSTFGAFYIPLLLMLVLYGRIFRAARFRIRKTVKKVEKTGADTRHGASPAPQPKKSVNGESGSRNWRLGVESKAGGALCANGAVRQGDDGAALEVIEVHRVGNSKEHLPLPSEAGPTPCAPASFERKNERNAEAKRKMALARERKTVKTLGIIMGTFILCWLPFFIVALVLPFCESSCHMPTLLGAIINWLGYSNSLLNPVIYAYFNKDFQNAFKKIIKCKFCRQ
The series is described as follows: Displacement of [3H]-8-OH-DPAT from 5HT1A receptor (unknown origin) expressed in HEK293 cells membranes at 1 uM incubated for 60 mins by scintillation counting method relative to control. The class given is cell membranes. (Displacement assays read how much labelled ligand stays bound in the presence of the test substance.)

Series [3] deals with Sodium-dependent serotonin transporter (Rattus norvegicus) (UniProt P31652). The series can be described thus: Inhibition of rat synaptosomes 5HT transporter assessed as reduction in [3H]serotonin reuptake at 1 uM incubated for 15 mins by scintillation counting method relative to control. The class given is subcellular. The method in brief:
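Rat brain synaptosomes; inhibition of [3H]-5-HT incorporation through the serotonin uptake transporter at a single concentration, expressed as inhibition ratio (%).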

For series [4], the system named is Mus musculus. The series can be described thus: Antidepressant activity in mouse assessed as decrease in immobility time at 40 mg/kg, po administrated for daily for 7 days measured 1 hr post last dose by forced swim test relative to control. Details: scale not given: the % may be the effect or the level left. The class given is functional. The method in brief:
(§1)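 Male mice, repeated oral dosing at 10, 20 or 40 mg/kg/day for 7 days. Immobility time was scored in the forced swim test. n = 10 per group, mean ± SEM, compared with a vehicle group (*P < 0.05, **P < 0.01).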

Series [5] deals with Mus musculus. The series can be described thus: Antidepressant activity in mouse assessed as decrease in immobility time at […], po administrated for daily for 7 days measured 1 hr post last dose by tail suspension test relative to control. The class given is functional. Also noted: scale not given: the % may be the effect or the level left.
Series [6] in a line: Clearance in human liver microsomes at 1 uM in presence of NADPH generating system measured for 10 to 90 mins by LC-MS/MS analysis. The class given is ADME, Microsome. Particulars: read-out: CLH. The method in brief: (§2)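 Metabolic stability in rat or human liver microsomes, reported as t1/2 (min) and intrinsic clearance CL (µL/min/mg).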
Series [7] concerns Mus musculus. The series can be described thus: Antidepressant activity in mouse assessed as decrease in immobility time at 10 mg/kg, po administrated for daily for 7 days measured 1 hr post last dose by tail suspension test relative to control. It counts as functional. Details: scale not given: the % may be the effect or the level left. In outline: (§3)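 Tail suspension test in male mice after 7 days of repeated PO dosing at 10, 20 or 40 mg/kg/day. Immobility time was recorded with n = 10 per group, given as mean ± SEM and tested against vehicle (*P < 0.05, **P < 0.01).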

The target of series [8] is T1, 5-hydroxytryptamine receptor 7. The series is described as follows: Displacement of [3H]-LSD from 5HT7 receptor (unknown origin) expressed in CHO cell membranes incubated for 120 mins by scintillation counting method. The method in brief:
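For 5-HT7, [3H]-LSD displacement binding was run on CHO cell membrane homogenates. Ki came from 8 concentrations, each tested in duplicate.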

The target in series [9] is T3, 5-hydroxytryptamine receptor 1A (Homo sapiens, UniProt P08908).
T3 sequence (P08908 whole entry): T2 sequence (whole entry)
The series can be described thus: Displacement of [3H]-8-OH-DPAT from 5HT1A receptor (unknown origin) expressed in HEK293 cells membranes incubated for 60 mins by scintillation counting method. It counts as cell membranes.

The subject of series [10] is Mus musculus. The series can be described thus: Antidepressant activity in mouse assessed as decrease in immobility time at 20 mg/kg, po administrated for daily for 7 days measured 1 hr post last dose by tail suspension test relative to control. It counts as functional. Details: scale not given: the % may be the effect or the level left. In outline: as §3
Series [11] in a line: Half life in human liver microsomes at 1 uM in presence of NADPH generating system measured for 10 to 90 mins by LC-MS/MS analysis. It counts as ADME, Microsome. In outline:
as §2
For orientation: Microsomes from liver hold many membrane-bound enzymes, among them those of drug oxidation.

The subject of series [12] is Mus musculus. The series is described as follows: Antidepressant activity in mouse assessed as decrease in immobility time at 10 mg/kg, po administrated for daily for 7 days measured 1 hr post last dose by forced swim test relative to control. It counts as functional. Details: scale not given: the % may be the effect or the level left. The method in brief: as §1
Series [13] has as its system Mus musculus. The series is described as follows: Antidepressant activity in mouse assessed as decrease in immobility time at 20 mg/kg, po administrated for daily for 7 days measured 1 hr post last dose by forced swim test relative to control. Details: scale not given: the % may be the effect or the level left. It counts as functional. The method in brief: as §1
The nature of series [14]: Half life in rat liver microsomes at 1 uM in presence of NADPH generating system measured for 10 to 90 mins by LC-MS/MS analysis. The class given is ADME, Microsome. The method in brief:
as §2

The nature of series [15]: Clearance in rat liver microsomes at 1 uM in presence of NADPH generating system measured for 10 to 90 mins by LC-MS/MS analysis. Particulars: read-out: CLH. It counts as ADME, Microsome. The method in brief: as §2
The target in series [16] is Sodium-dependent serotonin transporter (Rattus norvegicus, UniProt P31652). The series is described as follows: Inhibition of rat synaptosomes 5HT transporter assessed as reduction in [3H]serotonin reuptake incubated for 15 mins by scintillation counting method. The class given is subcellular. In outline: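 Serotonin uptake transporter assay: inhibition of [3H]-5-HT incorporation into rat brain synaptosomes. IC50 was derived from 8 concentrations, each in duplicate.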
Sequence of Sodium-dependent serotonin transporter (P31652 whole entry): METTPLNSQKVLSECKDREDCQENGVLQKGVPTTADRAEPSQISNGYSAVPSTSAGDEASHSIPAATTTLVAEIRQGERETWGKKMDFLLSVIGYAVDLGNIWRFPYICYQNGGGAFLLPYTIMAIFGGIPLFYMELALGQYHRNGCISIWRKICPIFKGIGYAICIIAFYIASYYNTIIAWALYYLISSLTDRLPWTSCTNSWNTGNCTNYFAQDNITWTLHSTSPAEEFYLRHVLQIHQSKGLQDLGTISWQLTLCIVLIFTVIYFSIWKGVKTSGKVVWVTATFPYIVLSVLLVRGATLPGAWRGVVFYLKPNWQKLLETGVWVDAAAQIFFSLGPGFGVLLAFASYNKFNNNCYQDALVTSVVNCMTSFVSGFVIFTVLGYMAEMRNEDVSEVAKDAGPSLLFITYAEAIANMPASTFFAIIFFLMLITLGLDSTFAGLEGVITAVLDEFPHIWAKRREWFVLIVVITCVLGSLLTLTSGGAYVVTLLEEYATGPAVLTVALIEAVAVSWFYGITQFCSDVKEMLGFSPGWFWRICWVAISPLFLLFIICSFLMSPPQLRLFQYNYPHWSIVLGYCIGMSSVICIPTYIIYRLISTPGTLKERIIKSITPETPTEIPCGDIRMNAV

As a reminder, the inhibition is the drop in the measured response relative to a control, in per cent. The term Ki denotes a measure of affinity in units of concentration, obtained from inhibition or displacement. The term half-life denotes how long it takes for the measured level to halve. The term IC50 denotes the concentration needed to halve the response being measured.

Sequence of Sodium-dependent serotonin transporter (Rattus norvegicus) (P31652 whole entry): as above

Regarding `N#Cc1ccc(-c2cc(F)ccc2OCCN2CCC(c3c[nH]c4ccc(F)cc34)CC2)cc1`, the inhibition in series [1] was 95.8%; in series [2], 97.5%; in [3], 63%.
`Fc1ccc(OCCN2CCC(c3c[nH]c4ccc(F)cc34)CC2)c(-c2ccc(Cl)cc2)c1`: the results for the inhibition in [1], in series [2] and in series [3] were 80.3%, 95% and 27.3%, respectively.
On the same counts, the results for `Fc1ccc(OCCCN2CCC(Cc3c[nH]c4ccc(F)cc34)CC2)c(-c2ccccc2)c1` are 86.4%, 81.9% and 102%.
Take `Cc1ccc(Sc2ccccc2N2CCNCC2)c(C)c1` [VORTIOXETINE]: the Activity in series [4] turned out to be 52%; in series [5], 48%. In addition, the inhibition worked out at 92.5% in series [1] and 101% in series [3]. Also, the microsomal CLint at 1 µM in series [6] was 6.5 µL/min/mg.
With `COc1ccc(-c2cc(F)ccc2OCCN2CCC(c3c[nH]c4ccc(F)cc34)CC2)cc1`, the inhibition was found to be 95.9% in series [1], 98.7% in series [2] and 12.3% in [3].
Turning to `Fc1ccc(OCCN2CCC(Cc3c[nH]c4ccc(F)cc34)CC2)c(-c2ccccc2)c1`, the inhibition was found to be 97.2% in [1], 72.3% in series [2] and 101% in [3].
On the same counts, the results for `Fc1ccc(OCCN2CCC(c3c[nH]c4ccc(F)cc34)CC2)c(-c2ccccc2F)c1` are 88.7%, 97.8% and 97.1%.
Regarding `Fc1ccc(OCCN2CCC(CCc3c[nH]c4ccc(F)cc34)CC2)c(-c2ccccc2)c1`, the inhibition in series [1] is 94.3%; in series [2], 54.3%; in [3], 99.8%.
As for `Fc1ccc2[nH]cc(C3CCN(CCOc4ccc(F)c(-c5ccccc5)c4)CC3)c2c1`, the inhibition in series [1] was 54.2%; in [2], 96.9%; in [3], 66.6%.
On the same counts, the results for `Cc1ccc(-c2cc(F)ccc2OCCN2CCC(c3c[nH]c4ccc(F)cc34)CC2)cc1` are 86.2%, 94.5% and 38.9%.
On to `Fc1ccc(OCCN2CCC(c3c[nH]c4ccc(F)cc34)CC2)c(-c2ccccc2)c1`, for which the Activity in series [4] is on record as 22%; in [7], 10%; in [10] it was 22%; in [12], 17%; in [13] it was 8%; in [5], 24%. Moreover, the inhibition in [1] worked out at 90.4%; in series [2] it was 94.2%; in [3] it was 96.3%. Moreover, the Ki in series [8] was found to be 25 nM; in series [9], 12 nM. For the same compound, the half-life at 1 µM amounted to 61.5 min in series [11] and 34.5 min in [14]. Further, the microsomal CLint at 1 µM in series [15] came to 40.2 µL/min/mg; in series [6], 22.5 µL/min/mg. Further, in [16], the IC50 amounted to 177 nM.
With `Fc1ccc(OCCCN2CCC(c3c[nH]c4ccc(F)cc34)CC2)c(-c2ccccc2)c1`, the inhibition is 76.1% in [1], 97.7% in series [2] and 87% in series [3].
Consider `Fc1cccc(-c2cc(F)ccc2OCCN2CCC(c3c[nH]c4ccc(F)cc34)CC2)c1`, for which the Activity is reported as 27% in series [4]; 8% in [7]; 2% in [10]; 20% in series [12]; 6% in series [13]; 17% in series [5]. The figures for the inhibition in [1], in [2] and in series [3] were 91%, 95.9% and 94.3%, respectively. For the same compound, the Ki in series [8] was 35 nM; in [9], 17 nM. For the same compound, the figures for the half-life at 1 µM in [11] and in series [14] were 61.4 min and 22.9 min, respectively. Besides, the microsomal CLint at 1 µM in series [15] came to 60.4 µL/min/mg; in series [6], 22.6 µL/min/mg. Moreover, the IC50 in series [16] amounted to 85 nM.
On to `Fc1ccc(-c2cc(F)ccc2OCCN2CCC(c3c[nH]c4ccc(F)cc34)CC2)cc1`, for which the inhibition came out at 86.5% in series [1], 97.4% in series [2] and 90.6% in series [3].
As for `COc1ccc2c(c1)[C@]13CCCC[C@@H]1[C@H](C2)N(C)CC3` [DEXTROMETHORPHAN], the microsomal CLint at 1 µM in [6] was found to be 31 µL/min/mg.
